pIC50, pKi: −log10 of the molar value. Where a name gives a salt, the structure may show the parent alone. Activity calls are given as the source filed them. The rule behind the calls is not given here. Residues, ends and D or L forms follow the SMILES beside them.
Tests used:
[1] = Binding affinity to sodium channel site 2 (unknown origin) by radioligand displacement assay; parameters: species or system Homo sapiens
[2] = biological target: Sigma non-opioid intracellular receptor 1 (Rattus norvegicus) (UniProt Q9R0C9); assay: Positive allosteric modulation of Wistar rat sigma 1 receptor assessed as increase in electrically-stimulated vas deferens contraction at 10 uM after 10 mins
Chain of Sigma non-opioid intracellular receptor 1 (Rattus norvegicus) (Q9R0C9 whole entry): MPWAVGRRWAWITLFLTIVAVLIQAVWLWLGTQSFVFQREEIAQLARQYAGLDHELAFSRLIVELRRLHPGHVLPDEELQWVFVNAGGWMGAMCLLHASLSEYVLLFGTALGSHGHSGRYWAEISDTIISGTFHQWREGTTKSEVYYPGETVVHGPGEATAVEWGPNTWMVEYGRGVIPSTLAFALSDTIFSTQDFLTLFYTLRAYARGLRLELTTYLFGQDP
In short: (§1)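 Isolated rat vas deferens, proximal ~15 mm segments, in K-H buffer at 32 °C gassed […], with 1.0 g passive tension and a 60 min adaptation. Field-stimulated at 0.1 Hz, 1 ms, 50 V. Cumulative PRE-084 (1–100 µM) was given, then washout and a 30 min rest. Test compound 10 µM was added for 10 min before cumulative PRE-084. Response is % increase over baseline amplitude; n=6, mean ± SEM, paired t-test.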

[3] = biological target: Sigma non-opioid intracellular receptor 1 (Rattus norvegicus) (UniProt Q9R0C9); assay: Positive allosteric modulation of Wistar rat sigma 1 receptor assessed as potentiation of PRE-084 effect on electrically-stimulated vas deferens contraction at 10 uM preincubated for 10 mins followed by PRE-084 addition; in short: as §1
[4] = biological target: 5-hydroxytryptamine receptor 2B (Homo sapiens, UniProt P41595); assay: Binding affinity to human 5-HT2B receptor by radioligand displacement assay
Chain of 5-hydroxytryptamine receptor 2B (P41595 whole entry): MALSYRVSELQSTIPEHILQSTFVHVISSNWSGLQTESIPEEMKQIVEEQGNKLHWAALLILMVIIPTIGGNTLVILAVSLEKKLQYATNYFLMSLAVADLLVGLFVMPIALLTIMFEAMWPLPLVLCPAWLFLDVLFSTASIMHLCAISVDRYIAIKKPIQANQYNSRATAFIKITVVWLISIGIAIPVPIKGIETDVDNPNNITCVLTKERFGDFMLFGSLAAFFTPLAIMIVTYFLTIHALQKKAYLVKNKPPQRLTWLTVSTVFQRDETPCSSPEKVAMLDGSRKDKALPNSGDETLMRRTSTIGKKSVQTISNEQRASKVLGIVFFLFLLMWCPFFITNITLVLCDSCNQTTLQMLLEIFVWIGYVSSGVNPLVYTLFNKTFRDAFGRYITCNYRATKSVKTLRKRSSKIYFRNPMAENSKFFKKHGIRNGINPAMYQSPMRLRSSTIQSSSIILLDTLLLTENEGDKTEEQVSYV

[5] = Binding affinity to L-type calcium channel verapamil binding site (unknown origin) by radioligand displacement assay; parameters: species or system Homo sapiens
[6] = biological target: Alpha-2A adrenergic receptor (Homo sapiens, UniProt P08913); assay: Binding affinity to human adrenergic alpha2 receptor by radioligand displacement assay
Chain of Alpha-2A adrenergic receptor (P08913 whole entry): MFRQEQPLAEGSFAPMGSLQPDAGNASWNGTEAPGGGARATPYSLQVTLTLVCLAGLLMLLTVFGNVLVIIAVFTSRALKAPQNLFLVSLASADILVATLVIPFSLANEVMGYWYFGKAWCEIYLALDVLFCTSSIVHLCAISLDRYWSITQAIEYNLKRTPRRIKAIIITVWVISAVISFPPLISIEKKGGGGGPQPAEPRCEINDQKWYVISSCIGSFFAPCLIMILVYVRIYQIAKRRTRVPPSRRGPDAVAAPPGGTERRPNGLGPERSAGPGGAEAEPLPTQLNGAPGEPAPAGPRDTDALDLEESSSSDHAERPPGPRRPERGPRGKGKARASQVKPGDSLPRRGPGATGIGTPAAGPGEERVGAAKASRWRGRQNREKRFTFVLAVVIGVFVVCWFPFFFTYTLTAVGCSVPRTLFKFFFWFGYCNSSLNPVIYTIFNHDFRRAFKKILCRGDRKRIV

[7] = biological target: Type-2 angiotensin II receptor (Homo sapiens, UniProt P50052); assay: Binding affinity to human angiotensin AT2 receptor by radioligand displacement assay
Chain of Type-2 angiotensin II receptor (P50052 whole entry): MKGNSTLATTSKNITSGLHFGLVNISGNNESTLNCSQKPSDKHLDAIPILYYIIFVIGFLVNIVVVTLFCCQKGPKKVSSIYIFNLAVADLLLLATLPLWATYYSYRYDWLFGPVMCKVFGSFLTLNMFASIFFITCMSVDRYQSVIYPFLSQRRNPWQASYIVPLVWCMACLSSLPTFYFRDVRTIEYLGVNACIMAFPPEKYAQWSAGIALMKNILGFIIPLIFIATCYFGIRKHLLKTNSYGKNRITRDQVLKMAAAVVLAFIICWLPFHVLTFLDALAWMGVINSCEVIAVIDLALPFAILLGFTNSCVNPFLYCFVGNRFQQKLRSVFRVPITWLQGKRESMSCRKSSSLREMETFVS

[8] = Binding affinity to GABA-gated chloride channel (unknown origin) by radioligand displacement assay; parameters: species or system Homo sapiens
[9] = biological target: 5-hydroxytryptamine receptor 2C (Homo sapiens, UniProt P28335); assay: Binding affinity to human 5-HT2C receptor by radioligand displacement assay
Chain of 5-hydroxytryptamine receptor 2C (P28335 whole entry): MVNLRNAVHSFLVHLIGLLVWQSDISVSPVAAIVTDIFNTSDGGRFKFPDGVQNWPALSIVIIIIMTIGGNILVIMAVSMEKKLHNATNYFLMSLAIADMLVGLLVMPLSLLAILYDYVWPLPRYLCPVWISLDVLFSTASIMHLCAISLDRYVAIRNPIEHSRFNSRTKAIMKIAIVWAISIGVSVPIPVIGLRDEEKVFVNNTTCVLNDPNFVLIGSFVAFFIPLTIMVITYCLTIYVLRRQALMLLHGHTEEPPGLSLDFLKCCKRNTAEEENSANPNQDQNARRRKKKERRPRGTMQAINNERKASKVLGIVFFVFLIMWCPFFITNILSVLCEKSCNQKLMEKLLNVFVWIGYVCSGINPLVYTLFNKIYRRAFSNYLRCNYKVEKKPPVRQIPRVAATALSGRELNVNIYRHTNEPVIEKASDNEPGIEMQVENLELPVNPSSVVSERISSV

[10] = Binding affinity to P2Y receptor (unknown origin) by radioligand displacement assay; parameters: species or system Homo sapiens
[11] = Binding affinity to PCP receptor (unknown origin) by radioligand displacement assay; parameters: species or system Homo sapiens
[12] = Binding affinity to peripheral-type BZD receptor (unknown origin) by radioligand displacement assay; parameters: species or system Homo sapiens
[13] = Binding affinity to P2X receptor (unknown origin) by radioligand displacement assay; parameters: species or system Homo sapiens
[14] = biological target: Sigma non-opioid intracellular receptor 1 (Homo sapiens, UniProt Q99720)
Chain of Sigma non-opioid intracellular receptor 1 (Q99720 whole entry): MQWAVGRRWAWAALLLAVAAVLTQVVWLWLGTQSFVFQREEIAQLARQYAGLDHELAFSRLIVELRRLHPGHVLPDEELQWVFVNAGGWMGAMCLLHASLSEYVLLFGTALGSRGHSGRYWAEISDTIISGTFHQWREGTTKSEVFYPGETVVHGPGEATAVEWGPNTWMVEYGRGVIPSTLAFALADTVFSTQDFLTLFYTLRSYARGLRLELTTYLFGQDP

[15] = biological target: Muscarinic acetylcholine receptor M5 (Homo sapiens, UniProt P08912); assay: Binding affinity to human muscarinic M5 receptor by radioligand displacement assay
Chain of Muscarinic acetylcholine receptor M5 (P08912 whole entry): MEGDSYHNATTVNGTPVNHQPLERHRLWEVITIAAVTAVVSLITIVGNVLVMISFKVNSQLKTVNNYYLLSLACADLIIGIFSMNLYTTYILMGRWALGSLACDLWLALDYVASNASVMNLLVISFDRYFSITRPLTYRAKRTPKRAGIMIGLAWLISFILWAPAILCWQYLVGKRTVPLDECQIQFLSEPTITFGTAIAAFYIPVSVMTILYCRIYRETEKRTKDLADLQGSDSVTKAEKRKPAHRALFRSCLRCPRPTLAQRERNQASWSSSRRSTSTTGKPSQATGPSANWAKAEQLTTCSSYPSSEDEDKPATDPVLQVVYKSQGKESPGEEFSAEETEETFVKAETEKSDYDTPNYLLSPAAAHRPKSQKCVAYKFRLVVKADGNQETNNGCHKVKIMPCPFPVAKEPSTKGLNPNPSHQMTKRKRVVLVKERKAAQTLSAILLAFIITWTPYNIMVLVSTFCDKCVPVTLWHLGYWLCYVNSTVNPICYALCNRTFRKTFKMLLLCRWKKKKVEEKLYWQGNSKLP

[16] = biological target: Adrenergic receptor alpha-1 (Homo sapiens, UniProt P35348+P25100+P35368); assay: Binding affinity to human adrenergic alpha1 receptor by radioligand displacement assay

**Q.** With `COc1ccc(C(=O)O[C@H]2CC[C@@]3(C)[C@@H]4CC[C@H]5[C@]6(O)C[C@H](O)[C@@]7(O)[C@@H](CN8C[C@@H](C)CC[C@H]8[C@@]7(C)O)[C@]6(O)C[C@@]53O[C@]24O)cc1OC` [VERATRIDINE] as the compound, how does the pIC50 [1] read?
**A.** 5.11

**Q.** For `C[C@@H]1[C@H](c2ccccc2)CC(=O)N1CC(N)=O`, which Activity [2] is on record?
**A.** inactive

**Q.** And the Activity [3]?
**A.** Active

**Q.** With `COc1cc(CC(C)N)c(OC)cc1I` (stereo not given) as the compound, how does the pIC50 [4] read?
**A.** 8.49

**Q.** With `COc1ccc(CCN(C)CCCC(C#N)(c2cc(OC)c(OC)c(OC)c2)C(C)C)cc1OC` (stereo not given) [GALLOPAMIL] as the compound, how does the pIC50 [5] read?
**A.** 7.70

**Q.** Which Activity [2] does the source give for `C[C@H]1[C@H](c2ccccc2)CC(=O)N1CC(N)=O` here?
**A.** inactive

**Q.** And the Activity [3]?
**A.** Active

**Q.** With `Cc1ccc(OCC(O)C(C)NC(C)C)c2c1CCC2` (stereo not given) [ZENIDOLOL] as the compound, how does the pIC50 [6] read?
**A.** 9.30

**Q.** With `CC(C)[C@H](NC(=O)[C@H](CCCNC(=N)N)NC(=O)[C@@H](N)CC(=O)O)C(=O)N[C@@H](Cc1ccc(O)cc1)C(=O)N[C@H](C(=O)N[C@@H](Cc1cnc[nH]1)C(=O)N1CCC[C@H]1C(=O)N[C@@H](C)C(=O)O)C(C)C` [ANGIOTENSIN] (H-DRVYVHPA-OH) as the compound, how does the pIC50 [7] read?
**A.** 9.89

**Q.** With `C=C(C)[C@@H]1[C@H]2OC(=O)[C@@H]1[C@]1(O)C[C@H]3O[C@]34C(=O)O[C@H]2[C@]14C` [PICROTOXININ] as the compound, how does the pIC50 [8] read?
**A.** 6.60

**Q.** With `COc1cc(OC)c(C(=O)CCCCN2CCC3(CC2)NC(=O)NC3=O)cc1NS(=O)(=O)c1ccc(C(F)(F)F)cc1` [RS-102,221] as the compound, how does the pIC50 [9] read?
**A.** 8.26

**Q.** With `Nc1ncnc2c1ncn2[C@H]1C[C@H](O)[C@@H](COP(O)(=S)OP(=O)(O)OP(=O)(O)O)O1` (stereo not given in full) as the compound, how does the pIC50 [10] read?
**A.** 7.60

**Q.** With `C[C@]12N[C@H](Cc3ccccc31)c1ccccc12` [DIZOCILPINE MALEATE] as the compound, how does the pIC50 [11] read?
**A.** 8.22

**Q.** With `CCC(C)N(C)C(=O)c1cc2ccccc2c(-c2ccccc2Cl)n1` (stereo not given) [PK-11195] as the compound, how does the pIC50 [12] read?
**A.** 8.96

**Q.** With `Nc1ncnc2c1ncn2[C@@H]1O[C@H](COP(=O)(O)CP(=O)(O)OP(=O)(O)O)[C@@H](O)[C@H]1O` [DIPHOSPHOMETHYLPHOSPHONIC ACID ADENOSYL ESTER] as the compound, how does the pIC50 [13] read?
**A.** 8.46

**Q.** What does the source list for `C[C@@H]1[C@@H](c2ccccc2)CC(=O)N1CC(N)=O`?
**A.** Activity [2]: inactive; Activity [3]: Active

**Q.** With `COc1cc2c(cc1OC)C(=O)C(CC1CCN(Cc3ccccc3)CC1)C2` (stereo not given) [DONEPEZIL] as the compound, how does the pKi [14] read?
**A.** 7.84

**Q.** With `C[N+]1(C)CCC(OC(=O)C(c2ccccc2)c2ccccc2)CC1` [4-DAMP] as the compound, how does the pIC50 [15] read?
**A.** 9.10

**Q.** Which IC50 [16] does the source give for `CC(C)NCC(O)COc1ccc(CC(N)=O)cc1` (stereo not given) [ATENOLOL] here?
**A.** 230 nM

From ChEMBL document CHEMBL2390917, “Synthesis and biological evaluation of 2-(5-methyl-4-phenyl-2-oxopyrrolidin-1-yl)-acetamide stereoisomers as novel positive allosteric modulators of sigma-1 receptor” (Bioorg Med Chem, 2013)
